Only a selection was taken, and hits are over-represented in it overall.
T cruzi repl = inhibitors of intracellular T. cruzi growth, primary screen, luminescence, NIH3T3 host cells. T. cruzi beta-gal in NIH3T3, 90 h. inhibition, % (concentration not given with the values). 300,000 tested, 1.4% active. AID 1885, 2009;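 active = mean inhibition across valid replicates above about 55%, limit read from the data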;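 also: signal also drops with host cell toxicity which is not excluded here; 0% = plate median of DMSO wells and 100% = zero luminescence signal; higher percent means less beta-gal luminescence so fewer parasites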
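System – NIH/3T3 host cells with β-galactosidase reporter T. cruzi · Doses – single 50 nL compound addition per well in DMSO · Reagent – 5000 T. cruzi trypomastigotes/well · Medium – Low-serum DMEM with 2% FBS · Timing – ≥90 h infection period, 3 h prior cell attachment · Evaluation – parasite load inhibition, % · Technique – GalScreen luminescence, 60 min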
Dynein transport = inhibitors of GR-EGFP nuclear translocation, primary screen, dynein cargo transport inhibitor project, imaging, high-content, 3617.4 mouse cells. AID 1381, 2008. 220,000 tested, 0.47% active. test concentration mostly 20 µM; stimulated with dexamethasone, 1 µM; stronger effect = lower value. z-score, hits read low;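 active = plate z-score of nuclear minus cytoplasmic receptor signal below a set negative limit, without overly bright fluorescence or cell loss, cut at about -3.5 in these data, passing the limit was not always enough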;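 also: z-score of nuclear minus cytoplasmic ring GR-EGFP intensity difference per well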
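Buffer or medium: tetracycline-free induction medium containing charcoal-stripped FBS / Reagent: dexamethasone agonist, 1.0 µM final, for 30 min / Technique: automated 10x imaging of fixed Hoechst-stained cells / Times: induction 48 h, compound 1 h, agonist 30 min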
CHOP UPR activ = activators of apoptotic CHOP UPR arm, primary screen, cell-based, CHO-CHOP luciferase reporter, luminescence, uHTS | 330,000 tested, 0.34% active | activation, % at 10 µM | UPR activation; percent of tunicamycin response over DMSO baseline | AID 449763, 2010;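 active = at 10 µM dose, activation of 40% or more, normalized to positive control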;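 also: 100% = tunicamycin at 10 µg/mL and 0% = DMSO alone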
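Assay system: CHO cells with stable CHOP pathway luciferase reporter; Buffer or medium: F12 plus 10% serum; Times: 16-18 h cell attachment, then 6 h compound exposure, 37 °C; Signal: luciferase luminescence; Read-out basis: percent activation relative to tunicamycin control; Control set: tunicamycin high control, DMSO low control.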
L major viab = Leishmania major promastigote growth inhibition, primary screen; Leishmania major promastigotes, resazurin fluorescence viability; inhibition, % at 10 µM; 200,000 tested, 9% active; AID 1063, 2008; in the data active = inhibition above about 50%;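 also: promastigotes grown with compound for 44 hours at 28 °C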
XBP1 UPR activ = activators of adaptive XBP1 UPR arm, primary screen, cell-based, CHO-XBP1 luciferase reporter, luminescence, uHTS | IRE1-XBP1 UPR activation; percent of tunicamycin response, DMSO as zero | activation, % at 20 µM | 330,000 tested, 0.33% active;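 active = versus positive control, 20 µM dose yields 30% or more activation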;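 also: 100% = tunicamycin at 10 µg/mL and 0% = DMSO only wells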
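Material: CHO-XBP1 cells stably carrying IRE1-XBP1-driven luciferase reporter | Medium: F12 with 10% serum | Compound dosing: 20 µM single concentration, DMSO 1% | Incubation: Overnight seeding at 37 °C, 6 h compound treatment at 37 °C | Detection: Steady-Glo luminescence read | Read-out basis: % activation of reporter signal versus tunicamycin and DMSO controls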
CHOP inh = inhibitors of CHOP promoter induction, primary screen, cell-based, unfolded protein response, luciferase reporter; CHO-K1 CHOP-promoter luciferase, tunicamycin-induced, 15-18 h; 220,000 tested, 3.8% active; inhibition, % at 10 µM;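 active = compounds that reduced the stress-induced luciferase reporter signal by more than about 70% of percent inhibition, limit read from the data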;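 also: 0% = tunicamycin plus vehicle and 100% = wells without tunicamycin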
Starred values were filed as active, the others as inactive; ? = inconclusive; nt = no result given; ! = not active in a repeat.

SMILES	T cruzi repl	Dynein transport	CHOP UPR activ	L major viab	XBP1 UPR activ	CHOP inh
Cc1cc(C)cc(NC(=O)CCN2CC(C)OC(C)C2)c1 (stereo not drawn)	-8	-0.45	0	80*	2	8
Nc1c2ccccc2nc2ccccc12	69*!	-0.68	0	nt	-2	-18
O=c1c2sc3nc(N4CCOCC4)c4c(c3c2ncn1-c1ccccc1)CCCC4	22	-0.15	-1	40	7	1
CC(C)n1ncc2c(C(=O)NCCc3ccc(S(N)(=O)=O)cc3)cc(C3CC3)nc21	nt	nt	1	nt	0	nt
CCc1ccc(N2CC(C(=O)N/N=C/c3cccc([N+](=O)[O-])c3)CC2=O)cc1 (stereo not drawn)	4	0.71	1	2	3	83*
Cc1ccc(NC(=S)/N=C(\N)Nc2nc(C)c3cc(C)c(C)cc3n2)cc1C	61*	-0.99	2	18	0	-14
COc1ccc([N+](=O)[O-])cc1N(CC(=O)NCC1CCCO1)S(C)(=O)=O (stereo not drawn)	-8	1.5	3	58*	-1	-3
O=C(CSc1nnc(COc2ccc(F)cc2)o1)N1c2ccccc2CCc2ccccc21	57*	-0.93	8	10	0	6
O=c1c2c3c(sc2n(CCN2CCCC2)c(=O)n1Cc1ccco1)CCCCC3	57*	-0.32	-2	87*	3	31
COc1cc(NC(=O)c2cccs2)c(C(=O)OCC(=O)c2cc(C)n(-c3ccc(F)cc3)c2C)cc1OC	-16	-0.21	-4	90*	-6	48
COc1ccc2cc3cc(C(=O)NCCc4ccc(OC)c(OC)c4)oc3nc2c1	1	-0.12	-1	29	3	10
COc1ccc(-c2csc3nc(C(C)C)oc(=O)c23)cc1OC	-1	-1.3	-1	7	3	11
Cc1ccc(NC(=O)Cc2ccc3c(c2)CCCC3)cc1C	24	0.024	2	1	0	72*
OCC1(Cc2cccc(Cl)c2)CCCN(Cc2sc(N3CCCC3)nc2Cl)C1 (stereo not drawn)	45	0.4	0	14	-2	58
Cc1nc2cc(-c3ccc(Cl)cc3)nn2c(NCCN(C)C)c1C	?	1.1	3	100*	10	-51
CCCCn1c(N)c(N(CC(C)C)C(=O)CC2OC(=O)c3ccccc32)c(=O)[nH]c1=O (stereo not drawn)	-6	nt	1	nt	-2	nt
O=C(Nc1ccccc1-c1nc2ccccc2[nH]1)c1ccc(S(=O)(=O)N2CCCCC2)cc1	58*	0.18	nt	22	nt	12
COc1ccc(NS(=O)(=O)c2cccs2)cc1S(=O)(=O)N1CCCCC1	-7	nt	1	nt	4	nt
CCc1nc(C)cn1S(=O)(=O)c1cc(Cl)c(OC)cc1Cl	5	-0.44	0	43	4	3
COc1cccc(/C=N/NC(=O)c2cc3c(OC)cccc3[nH]2)c1O	-1	1.6	-1	95*	-2	92*
CCCCOC(=O)Nc1ccc(S(=O)(=O)Nc2ccc([N+](=O)[O-])cc2)cc1	0	-0.22	3	78*	0	-2
Cc1nn(-c2ccccc2)c(C)c1NC(=O)COC(=O)c1cccc(OC(F)F)c1	1	nt	0	nt	0	nt
Oc1cccc(/C=N/Nc2cc(N3CCOCC3)nc(N3CCOCC3)n2)c1	7	-0.57	4	61*	4	-23
CN(C(=O)OC(C)(C)C)c1ccc(-c2nc3ccccc3s2)cc1	16	nt	-9	nt	-9	nt
O=C(NCCNS(=O)(=O)c1ccccc1Cl)c1cc(OCC(F)(F)F)ccc1OCC(F)(F)F	-8	2.8	0	0	-1	-3
SMILES	T cruzi repl	Dynein transport	CHOP UPR activ	L major viab	XBP1 UPR activ	CHOP inh
C=CCn1c(=O)c2c3c(sc2n2c(Nc4ccc(C(=O)OCC)cc4)nnc12)CCCC3	24	-0.54	4	94*	8	88*
CCOc1cc(CNCc2ccncc2)cc(Cl)c1OC	-7	0.18	1	89*	2	-12
Cc1ccc(OCC(=O)NC(=S)Nc2ccccn2)c(Br)c1	1	nt	-6	nt	-7	nt
COc1ccc(Nc2c3c(nc4c(-c5ccccc5)c(C)nn24)CCC3)cc1	39	0.019	1	29	-1	19
Cc1ccc(C(=O)NC(=S)NNC(=O)COc2ccccc2C)cc1	32	-0.61	1	-9	1	103*
COc1ccc(Cl)cc1NC(=O)CN(C)C1CCS(=O)(=O)C1 (stereo not drawn)	nt	nt	1	nt	3	nt
Cc1cc(OCC(=O)N[C@@H](Cc2ccccc2)c2nc3ccccc3[nH]2)ccc1Cl	-5	0.45	3	-4	3	72*
O=C(O)CSc1cc(C(=O)c2cc(F)ccc2O)cn2c(=O)c3c(-c4ccccc4)csc3nc12	-6	-0.27	0	nt	-1	11
COc1cccc(CN2CCN(Cc3cc(OC)c(OC)cc3OC)CC2)c1	28	nt	-2	nt	-2	nt
CC(C)NS(=O)(=O)c1ccc(CCC(=O)NCc2cccnc2)cc1	-5	-0.23	2	-8	0	36
Cc1ccccc1Nc1nc(NCc2ccco2)c2ccccc2n1	58*	1.2	5	100*	20	19
CC(=O)Oc1c(I)cc(I)cc1C(=O)Nc1ccc(Cl)cc1	-13	nt	-1	nt	-5	nt
Cc1ccc2c(c1)sc(-c1ccc(N(C)C)cc1)[n+]2C	62*	nt	11	nt	0	nt
CCC(C(=O)NCCN1CCN(C)CC1)n1c(C)c2cnn(-c3ccccc3)c(=O)c2c1C (stereo not drawn)	nt	-0.2	-1	-4	-7	-19
COc1ccc(Br)cc1CN1CCCC(C(=O)N2CCCCCC2)C1 (stereo not drawn)	32	0.53	0	85*	-3	2
O=C(CSc1nc2ccccc2o1)NCc1ccc2c(c1)OCO2	9	-0.58	2	-2	-2	79*
COc1ccc(CN(C)C(=O)CCN=C2NS(=O)(=O)c3ccccc32)c(OC)c1	nt	nt	-1	nt	3	nt
C/C(=N\NC(=O)c1cccc(S(=O)(=O)N2CCCC2)c1)c1ccco1	-2	-0.3	3	-5	3	17
BrC(=C\c1ccccc1)/C=N/Nc1ccc2nncn2n1	-17	-0.33	6	nt	1	12
Nc1ccc(C(=O)N2CCN(S(=O)(=O)c3ccc(Br)cc3)CC2)cc1[N+](=O)[O-]	10	nt	0	nt	3	nt
Cc1ccc(CN(C)CCc2ccccn2)cc1	67*	1.5	0	14	-1	-2
